Experimental data from PubChem BioAssay AID463148 (The Scripps Research Institute Molecular Screening Center, 2010).
Active and inactive are the calls of the source.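 The calls were made as follows: active = fold change inhibition above 1.5; inactive = the rest.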

Test system: GAL4DBD-VP16 transactivation domain fusion (Human herpesvirus 1 VP16)
Experiment: GAL4-VP16 transactivation inhibitors, late-stage follow-up, counter-screen for RORA inverse agonist project, cell-based, luminescence, HEK293T, powder samples (AID 463148)
Settings: HEK293T GAL4-VP16 UAS-luciferase, 18-24 h, at 10 µM, active compounds read high
Summary of the method: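 Assay system: transfected HEK293T GAL4-VP16 UAS-luciferase reporter cells; doses: single nominal compound concentration of 10 µM; incubation: 20 h compound exposure after transfection; measured by: luminescence of luciferase reporter; read-out basis: fold change relative to DMSO wells; controls: DMSO vehicle-treated cells as reference; repeats: six replicates per compound, averaged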

fold change inhibition	Compound
1.68	O=C(Nc1ccc(C(O)(C(F)(F)F)C(F)(F)F)cc1)c1ccc(F)cc1F
1.01 (inactive)	O=C(Nc1ccc(C(O)(C(F)(F)F)C(F)(F)F)cc1)c1ccc(F)cc1Cl

Further lines, the molecule ahead of its results:

Compound	fold change inhibition
O=C(Nc1ccc(C(O)(C(F)(F)F)C(F)(F)F)cc1)c1ccc(Cl)cc1	1.27 (inactive)
O=S(=O)(Nc1ccc(C(O)(C(F)(F)F)C(F)(F)F)cc1)c1cccs1	0.97 (inactive)
O=C(Nc1ccc(C(O)(C(F)(F)F)C(F)(F)F)cc1)c1c(F)cccc1F	1.05 (inactive)
O=C(Nc1ccc(C(O)(C(F)(F)F)C(F)(F)F)cc1)c1ccccc1C(F)(F)F	0.941 (inactive)
